In ChEMBL document CHEMBL1157331, “Xenicane-type diterpenes with cytotoxicity from Xenia florida” (J Nat Prod, 2006):
pIC50: −log10 of the molar value. In brackets after ≈: the same amount, converted by molar mass.

Columns and labels:
[1] = tested on: KB; test: Cytotoxicity against human KB cells after 72 hrs; assay type: functional; conditions: read-out: ED50 (the source's name)
Method in brief: (§1)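 Methylene blue binding to fixed cell monolayers. 2880 cells/well seeded, 3 h later sample added; samples prepared at […], incubated 37 °C for 3 days. Absorbance read at 650 nm. ED50 is the concentration giving 50% reduction of absorbance versus untreated cells. Mitomycin as positive control.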

[2] = tested on: WiDr; test: Cytotoxicity against human WiDr cells after 72 hrs; assay type: functional, cell-based; conditions: for EC50: read-out: ED50 (the source's name); method in brief: as §1
[3] = Cytotoxicity against human Hepa cells after 72 hrs; assay type: functional; conditions: read-out: ED50 (the source's name); method in brief: as §1

SMILES | EC50 [1] [µg/mL] | EC50 [2] [µg/mL] | EC50 [3] [µg/mL] | pIC50 [2]
C=C1C(=O)[C@H](OC(=O)c2ccccc2)/C=C(\C)CC[C@@H]2C([C@H](OC(C)=O)[C@@H](C=C(C)C)OC(C)=O)=CO[C@@H](OC(C)=O)[C@@H]12 | > 20 | > 20 | > 20 | –
C=C1[C@@H]2[C@H](OC(C)=O)OC=C([C@H](OC(C)=O)[C@@H](C=C(C)C)OC(C)=O)[C@H]2CC/C(C)=C/[C@@H](OC(=O)c2ccccc2)[C@H]1O [FLORXENILIDE A] | > 20 | 2.73 (≈ 4.58 µM) | > 20 | 5.35
CO[C@@]12CC[C@H](OC(C)=O)[C@@](C)(CC[C@@H]3/C(=C\C=C\C(C)(C)O)COC(=O)[C@H]31)C2 [FLORXENILIDE C MONOACETATE] | > 20 | > 20 | > 20 | –
C=C1[C@@H]2[C@H](OC(C)=O)OC=C([C@H](OC(C)=O)[C@@H](C=C(C)C)OC(C)=O)[C@H]2CC/C(C)=C/[C@@H](OC(=O)c2ccccc2)[C@H]1OC(=O)c1ccccc1 | > 20 | > 20 | > 20 | –
C=C1[C@@H]2[C@H](OC(C)=O)OC=C([C@H](OC(C)=O)[C@@H](C=C(C)C)OC(C)=O)[C@H]2CC[C@]2(C)O[C@H]2[C@@H](OC(=O)c2ccccc2)[C@H]1O [FLORXENILIDE B] | 11.4 (≈ 18.6 µM) | 1.88 (≈ 3.07 µM) | 8.03 (≈ 13.1 µM) | 5.43
CO[C@@]12CC[C@H](O)[C@@](C)(CC[C@@H]3/C(=C\C=C\C(C)(C)O)COC(=O)[C@H]31)C2 [FLORXENILIDE C] | > 20 | > 20 | > 20 | –
CO[C@@]12[C@H](COC(N)=O)C3=C(C(=O)C(C)=C(N)C3=O)N1C[C@@H]1N[C@@H]12 [MITOMYCIN] | 0.56 (≈ 1.67 µM) | 0.35 (≈ 1.05 µM) | 0.04 (≈ 0.12 µM) | –
